Experimental data taken from ChEMBL document CHEMBL1128248, “C-9 and N-substituted analogs of cis-(3aR)-(-)-2,3,3a,4,5,9b-hexahydro-3- propyl-1H-benz[e]indole-9-carboxamide: 5-HT1A receptor agonists with various degrees of metabolic stability” (J Med Chem, 1995).
The source made the active and inactive calls. The calls are words filed in the database; no cut-off is given here.

Key:
[1] = molecular target: D(2) dopamine receptor (Rattus norvegicus, UniProt P61169); experiment: Displacement of [3H]U-86170 from Dopamine receptor D2
Summary of the method: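 Competition binding at cloned D2 receptors expressed in CHO-K1 cells, using the agonist [3H]U86170 (62 Ci/mmol, 2 nM) against 11 dilutions of test compound. IC50 was fitted to a one-site model by nonlinear least squares. Ki was obtained with the Cheng–Prusoff equation.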

[2] = molecular target: T1, 5-hydroxytryptamine receptor 1A (Rattus norvegicus, UniProt P19327); experiment: In vitro displacement of radioactively labeled ligand [3H]8-OH-DPAT from 5-hydroxytryptamine 1A receptor site in CHO cells; assay type: cell-based
T1 sequence (P19327 whole entry): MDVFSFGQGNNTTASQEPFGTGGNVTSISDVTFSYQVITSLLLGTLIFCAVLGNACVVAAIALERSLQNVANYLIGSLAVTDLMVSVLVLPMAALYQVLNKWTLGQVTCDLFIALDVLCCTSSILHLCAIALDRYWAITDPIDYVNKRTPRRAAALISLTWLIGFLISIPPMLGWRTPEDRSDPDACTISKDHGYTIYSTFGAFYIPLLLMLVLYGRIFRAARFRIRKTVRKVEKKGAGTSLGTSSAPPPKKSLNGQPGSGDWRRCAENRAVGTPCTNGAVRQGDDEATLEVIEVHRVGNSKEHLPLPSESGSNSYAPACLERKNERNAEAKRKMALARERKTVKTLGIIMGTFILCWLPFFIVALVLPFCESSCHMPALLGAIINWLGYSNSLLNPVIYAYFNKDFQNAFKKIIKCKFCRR

[3] = test system: Rattus norvegicus; experiment: in vivo effects on DA (dopamine) synthesis in cortex was reported after subcutaneous administration to reserpinized rats; inactive at a dose of 3.1; assay type: functional, organism-based
[4] = species: Rattus norvegicus; experiment: (§1) In vitro metabolic stability of the test compound was evaluated after incubation in the presence of freshly isolated rat hepatocytes; assay type: functional, Hepatocyte; set-up: reference not given here
Summary of the method: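 Rat hepatocytes were isolated by modified collagenase perfusion and incubated as suspensions (5 million cells/mL) with each compound at three concentrations. Parent loss was followed by HPLC. Initial rates gave apparent Vmax and Km by direct linear plot, with CLint = Vmax/Km. Stability is expressed relative to a reference compound incubated at the same time.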

[5] = test system: Rattus norvegicus; experiment: postsynaptic effects was assessed by the increase in the locomotor activity (reversal of reserpine induced hypokinesia) during a 30 min period after subcutaneous administration using photocell motility meters at the dose of 3.1(micr oM/kg); assay type: ADME, organism-based; details: in vivo, sc, 0.5 h
Summary of the method: (§2)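 Reserpine 5 mg/kg sc was given 18 h before testing to male Sprague–Dawley rats. Test drug was given sc in the neck, and rats were placed singly in photocell motility meters. Accumulated counts were recorded over 30 min (mean, n = 4), with gross behaviour observed throughout. Student's t test was applied.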

[6] = test system: Rattus norvegicus; experiment: In vivo effects on DA (dopamine) synthesis in corps striatum was reported after subcutaneous administration to reserpinized rats; inactive at a dose of 3.1; assay type: functional, organism-based
[7] = test system: Rattus norvegicus; experiment: (§3) 5-HTP accumulation in limbic system was determined in vivo; assay type: functional
Summary of the method: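 Male Sprague–Dawley rats (200–300 g), pretreated with reserpine 5 mg/kg sc 18 h before. Test drug given sc. 5-HTP measured in limbic brain tissue by HPLC with electrochemical detection. Dose–response curves were built from four to six dose levels (n = 4) for each substance and brain area. ED50 reported in μmol/kg sc.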

[8] = test system: Rattus norvegicus; experiment: in vivo effects on DA (dopamine) synthesis in cortex was reported after subcutaneous administration to reserpinized rats; inactive at a dose of 50; assay type: functional, organism-based
Summary of the method: (§4)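 Male Sprague–Dawley rats (200–300 g) given reserpine 5 mg/kg sc 18 h before; compounds sc in neck region, 5 mL/kg. DOPA accumulation in striatum or cortex measured by HPLC with electrochemical detection.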

[9] = test system: Rattus norvegicus; experiment: postsynaptic effects was assessed by the increase in the locomotor activity (reversal of reserpine induced hypokinesia) during a 30 min period after subcutaneous administration using photocell motility meters at the dose of 50(micro M/kg); assay type: ADME, organism-based; details: in vivo, sc, 0.5 h; summary of the method: as §2
[10] = test system: Rattus norvegicus; experiment: as §3; assay type: functional; remark: listed apart in the source
Summary of the method: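 Male Sprague–Dawley rats (200–300 g) pretreated with reserpine 5 mg/kg sc 18 h beforehand; test drug given sc in neck, 5 mL/kg, neutral pH. 5-HTP in limbic system measured by HPLC with electrochemical detection.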

[11] = test system: Rattus norvegicus; experiment: In vivo effects on DA (dopamine) synthesis in corps striatum was reported after subcutaneous administration to reserpinized rats; inactive at a dose of 50; assay type: functional, organism-based; summary of the method: as §4
[12] = test system: Rattus norvegicus; experiment: in vivo effects on DA (dopamine) synthesis in cortex was reported after subcutaneous administration to reserpinized rats; assay type: functional, organism-based
[13] = test system: Rattus norvegicus; experiment: In vivo effects on DA (dopamine) synthesis in corps striatum was reported after subcutaneous administration to reserpinized rats; I = inactive at highest dose 45 umol/kg; assay type: functional, organism-based
[14] = test system: Rattus norvegicus; experiment: postsynaptic effects was assessed by the increase in the locomotor activity (reversal of reserpine induced hypokinesia) during a 30 min period after subcutaneous administration using photocell motility meters at the dose of 0.2 (mic roM/kg); assay type: functional; summary of the method: as §2
[15] = species: Rattus norvegicus; experiment: as §1; assay type: ADME, Hepatocyte
Summary of the method: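 Rat hepatocytes were prepared by a modified collagenase perfusion method. Each compound was incubated at three concentrations in suspension at 5 million cells/mL. Initial rates were analysed by direct linear plot to give apparent Vmax and Km, and CLint = Vmax/Km. Rates were measured by HPLC and expressed relative to a reference compound incubated at the same time.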

[16] = test system: Rattus norvegicus; experiment: postsynaptic effects was assessed by the increase in the locomotor activity (reversal of reserpine induced hypokinesia) during a 30 min period after subcutaneous administration using photocell motility meters at the dose of 12.5(mic roM/kg); assay type: ADME, organism-based; details: in vivo, sc, 0.5 h; summary of the method: as §2

Sequence of D(2) dopamine receptor (P61169 whole entry): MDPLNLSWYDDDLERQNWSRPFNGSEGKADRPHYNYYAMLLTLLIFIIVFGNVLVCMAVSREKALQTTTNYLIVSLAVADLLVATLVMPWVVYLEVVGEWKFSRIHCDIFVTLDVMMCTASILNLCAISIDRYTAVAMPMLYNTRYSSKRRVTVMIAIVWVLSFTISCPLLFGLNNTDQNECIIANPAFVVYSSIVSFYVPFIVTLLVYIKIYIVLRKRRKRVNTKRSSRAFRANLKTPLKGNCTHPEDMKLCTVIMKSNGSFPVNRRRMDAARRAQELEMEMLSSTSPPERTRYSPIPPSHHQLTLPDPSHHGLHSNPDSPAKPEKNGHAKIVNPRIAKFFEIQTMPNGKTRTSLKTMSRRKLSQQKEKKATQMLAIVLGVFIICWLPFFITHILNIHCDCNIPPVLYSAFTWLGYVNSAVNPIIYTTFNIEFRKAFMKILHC

Structure (SMILES) | Ki [1] [µM] | Ki [2] [µM] | Metabolic stability [4] | ED50 [10] [µmol/kg] | also measured
Brc1cccc2c1[C@@H]1CCN(CC3CC3)[C@@H]1CC2 | 0.119 | 0.0047 |  |  | 
CCN1CC[C@H]2c3c(Br)cccc3CC[C@H]21 | 0.034 | 0.011 |  |  | 
CCCCN1CC[C@H]2c3c(Br)cccc3CC[C@H]21 | 0.075 | 0.045 |  |  | 
CCCC(=O)c1cccc2c1[C@@H]1CCN(CCC)[C@@H]1CC2 | 0.022 | 0.0007 | 0.05 |  | ED50 [3]: inactive; Locomotor activity [5]: 631; ED50 [6]: inactive; ED50 [7]: 0.26 µmol/kg
C#CCN1CC[C@H]2c3c(cccc3C(N)=O)CC[C@H]21 | > 1 | 0.048 | 0.37 |  | 
C=CCCN1CC[C@H]2c3c(cccc3C(N)=O)CC[C@H]21 | > 1 | 0.082 | 0.33 |  | 
C=CCNC(=O)c1cccc2c1[C@@H]1CCN(CCC)[C@@H]1CC2 | > 1 | 0.0022 | 0.4 | 0.8 | ED50 [8]: inactive; Locomotor activity [9]: 82; ED50 [11]: inactive
CCCN(CCC)C1CCc2cccc(O)c2C1 (stereo not given) [8-OH-DPAT] | 0.086 |  |  | 0.052 | ED50 [12]: inactive; ED50 [13]: inactive; Locomotor activity [14]: 66; Metabolic stability [15]: 0.16
COCCN1CC[C@H]2c3c(cccc3C(N)=O)CC[C@H]21 | > 1 | 0.129 | 0.58 |  | 
CCCN1CC[C@H]2c3c(cccc3C(=O)NCc3ccccc3)CC[C@H]21 | > 1 | 0.022 | 0.16 | 7 | ED50 [8]: inactive; Locomotor activity [16]: 41; ED50 [11]: inactive
NC(=O)c1cccc2c1[C@@H]1CCN(CCCF)[C@@H]1CC2 | > 1 | 0.0039 | 0.68 |  | 
CC(C)CN1CC[C@H]2c3c(cccc3C(N)=O)CC[C@H]21 | > 1 | 0.042 | 0.23 |  | 
CN1CC[C@H]2c3c(cccc3C(N)=O)CC[C@H]21 | > 1 |  | 4.9 | 17.6 | ED50 [8]: inactive; Locomotor activity [9]: 23; ED50 [11]: inactive
CCCN(CCC)C(=O)c1cccc2c1[C@@H]1CCN(CCC)[C@@H]1CC2 | > 1 | 0.434 |  |  | 
COCCN1CC[C@H]2c3c(Br)cccc3CC[C@H]21 | 0.252 | 0.097 |  |  | 
NC(=O)c1cccc2c1[C@@H]1CCN(CC3CC3)[C@@H]1CC2 | > 1 | 0.0083 | 0.5 | 1 | ED50 [8]: inactive; Locomotor activity [9]: 32; ED50 [11]: inactive
